pIC50: −log10 of the molar value.
Assays:
[1] = Inhibition of Escherichia coli MurD
[2] = test system: Escherichia coli; experiment: Inhibition of Escherichia coli MurD assessed as residual activity at 1 mM
Procedure, shortened: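 Radiolabel MurD assay: E. coli enzyme, 25 µM UMA plus 25 µM D-[14C]Glu, Tris-HCl pH 8.6, MgCl2, 5% DMSO, compound at 1 mM; 30 min at 37 °C, acid-quenched, reverse-phase HPLC with radioactivity detection. Activity expressed relative to an inhibitor-free assay; mean of two independent experiments.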

Structure (SMILES)	pIC50 [1]	Activity [2] [%]
O=C(O)CC[C@@H](NS(=O)(=O)c1ccc2ccccc2c1)C(=O)O	3.09	35
O=C(O)CC[C@@H](NC(=O)C1Oc2ccccc2NC1=O)C(=O)O (stereo partly specified)		54
O=C(O)CC[C@@H](NS(=O)(=O)Cc1ccccc1)C(=O)O		84
O=C(O)CC[C@@H](NS(=O)(=O)c1ccc2cc(OCc3ccccc3)ccc2c1)C(=O)O	3.62	
CCCCOc1ccc2cc(CN[C@H](CCC(=O)O)C(=O)O)ccc2c1	< 3.00	
O=C(O)CC[C@@H](NC(=O)CN1C(=O)c2ccccc2C1=O)C(=O)O		92
COc1cc(C#N)ccc1COc1ccc2cc(S(=O)(=O)N[C@H](CCC(=O)O)C(=O)O)ccc2c1	4.00	
CCCCOc1ccc(S(=O)(=O)N[C@H](CCC(=O)O)C(=O)O)c2ccccc12	< 3.00	
O=C(O)CC[C@@H](NS(=O)(=O)Cc1ccc(F)cc1Cl)C(=O)O		86
CCCCOc1cccc2c(S(=O)(=O)N[C@H](CCC(=O)O)C(=O)O)cccc12	< 3.00	
O=C(O)CC[C@@H](NC(=O)/C=C/c1ccccc1)C(=O)O		91
Cc1ccc(S(=O)(=O)N[C@H](CCC(=O)O)C(=O)O)cc1		66
O=C(O)CC[C@@H](NC(=O)CCc1cccc(O)c1)C(=O)O		81
CC(=O)Nc1ccc(S(=O)(=O)N[C@H](CCC(=O)O)C(=O)O)cc1		79
C[C@@H](CS(=O)(=O)N[C@H](CCC(=O)O)C(=O)O)S(=O)(=O)c1ccc2ccccc2c1	< 2.70	75
O=C(O)CC[C@@H](NC(=O)COc1ccc2ccccc2c1)C(=O)O		76
O=C(O)CC[C@@H](NS(=O)(=O)c1ccc2cc(OC3CCCC3)ccc2c1)C(=O)O	3.40	
O=C(O)CC[C@@H](NS(=O)(=O)c1ccc(-c2ccccc2)cc1)C(=O)O	2.76	43

Results, then the compound that gave them:

pIC50 [1]	Activity [2] [%]	Structure (SMILES)
3.23		COc1ccc2cc(S(=O)(=O)N[C@H](CCC(=O)O)C(=O)O)ccc2c1
< 2.70		CCCCOc1ccc2cc(S(=O)(=O)NCC(=O)O)ccc2c1
< 3.00		O=C(O)CCCOc1ccc2cc(S(=O)(=O)N[C@H](CCC(=O)O)C(=O)O)ccc2c1
3.52		CCCOc1ccc2cc(S(=O)(=O)N[C@H](CCC(=O)O)C(=O)O)ccc2c1
3.88		O=C(O)CC[C@@H](NS(=O)(=O)c1ccc2cc(OCCCc3ccccc3)ccc2c1)C(=O)O
< 2.70		CCCCOc1ccc2cc(S(=O)(=O)N[C@H](CCC(=O)OC)C(=O)OC)ccc2c1
3.20		O=C(O)CC[C@@H](NS(=O)(=O)c1ccc2cc(OCC(=O)O)ccc2c1)C(=O)O
3.72		CCOC(=O)COc1ccc2cc(S(=O)(=O)N[C@H](CCC(=O)O)C(=O)O)ccc2c1
< 3.00		CCCCOc1ccc2cc(C(=O)N[C@H](CCC(=O)O)C(=O)O)ccc2c1
3.74		CCCCOc1ccc2ccc(S(=O)(=O)N[C@H](CCC(=O)O)C(=O)O)cc2c1
< 2.70		CCCCOc1ccc2cc(S(=O)(=O)NCCCC(=O)O)ccc2c1
3.15		CCCCOc1ccc2cc(S(=O)(=O)N[C@@H](CCC(=O)O)C(=O)O)ccc2c1
3.55		CCCCOc1ccc2cc(S(=O)(=O)N[C@H](CCC(=O)O)C(=O)O)ccc2c1
3.75		CCCCCCOc1ccc2cc(S(=O)(=O)N[C@H](CCC(=O)O)C(=O)O)ccc2c1
< 3.00		CCCCOc1ccc2cc(S(=O)(=O)N(C)[C@H](CCC(=O)O)C(=O)O)ccc2c1

Source: ChEMBL document CHEMBL1140221, “Novel naphthalene-N-sulfonyl-D-glutamic acid derivatives as inhibitors of MurD, a key peptidoglycan biosynthesis enzyme” (J Med Chem, 2008)
